Assay results from ChEMBL document CHEMBL2311350, “Discovery of a novel phenylethyl benzamide glucokinase activator for the treatment of type 2 diabetes mellitus” (Bioorg Med Chem Lett, 2013).
Activity calls are given as the source filed them. The rule behind the calls is not given here.

Legend:
[1] = molecular target: T1, Hexokinase-1 (Homo sapiens) (UniProt P19367); test: Induction of hexokinase 1 (unknown origin)
T1 sequence (whole entry): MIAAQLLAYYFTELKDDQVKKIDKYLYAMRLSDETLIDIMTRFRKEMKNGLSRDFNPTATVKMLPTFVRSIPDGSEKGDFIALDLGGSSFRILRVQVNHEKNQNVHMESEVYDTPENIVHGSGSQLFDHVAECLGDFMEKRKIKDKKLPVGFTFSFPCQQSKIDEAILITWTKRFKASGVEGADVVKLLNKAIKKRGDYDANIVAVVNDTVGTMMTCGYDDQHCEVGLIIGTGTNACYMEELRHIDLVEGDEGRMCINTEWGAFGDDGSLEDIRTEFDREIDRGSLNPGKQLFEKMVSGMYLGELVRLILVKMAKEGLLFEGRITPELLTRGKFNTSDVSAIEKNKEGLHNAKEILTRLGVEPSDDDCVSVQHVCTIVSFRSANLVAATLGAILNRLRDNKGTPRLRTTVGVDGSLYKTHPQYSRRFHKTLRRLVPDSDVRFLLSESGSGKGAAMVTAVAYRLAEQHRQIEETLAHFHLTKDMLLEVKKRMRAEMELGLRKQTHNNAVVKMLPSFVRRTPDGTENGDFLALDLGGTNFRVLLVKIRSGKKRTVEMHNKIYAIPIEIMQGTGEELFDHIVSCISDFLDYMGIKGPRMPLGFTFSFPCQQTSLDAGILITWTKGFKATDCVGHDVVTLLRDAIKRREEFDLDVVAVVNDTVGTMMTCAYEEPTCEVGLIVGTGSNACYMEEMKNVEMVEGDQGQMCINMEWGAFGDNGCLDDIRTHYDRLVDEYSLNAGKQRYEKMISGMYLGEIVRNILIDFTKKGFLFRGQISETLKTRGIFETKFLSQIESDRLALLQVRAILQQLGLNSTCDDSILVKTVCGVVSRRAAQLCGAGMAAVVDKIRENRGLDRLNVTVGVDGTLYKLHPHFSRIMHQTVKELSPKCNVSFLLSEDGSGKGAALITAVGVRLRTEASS
In short: (§1)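 Selectivity tested in enzymatic hexokinase 1 and hexokinase 2 activity assays.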

[2] = organism: Mus musculus; test: Antidiabetic activity in C57BL/J mouse assessed as reduction in basal glucose level measured after acute treatment; assay type: functional, organism-based
In short: (§2)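 Basal blood glucose change followed after acute oral dosing in non-diabetic C57BL/J6 or diabetic ob/ob mice.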

[3] = organism: Mus musculus; test: Antidiabetic activity in ob/ob mouse assessed as reduction in basal glucose level measured after acute treatment; assay type: functional, organism-based; in short: as §2
[4] = molecular target: T2, Hexokinase-2 (Homo sapiens) (UniProt P52789); test: Induction of hexokinase 2 (unknown origin); in short: as §1
T2 sequence (whole entry): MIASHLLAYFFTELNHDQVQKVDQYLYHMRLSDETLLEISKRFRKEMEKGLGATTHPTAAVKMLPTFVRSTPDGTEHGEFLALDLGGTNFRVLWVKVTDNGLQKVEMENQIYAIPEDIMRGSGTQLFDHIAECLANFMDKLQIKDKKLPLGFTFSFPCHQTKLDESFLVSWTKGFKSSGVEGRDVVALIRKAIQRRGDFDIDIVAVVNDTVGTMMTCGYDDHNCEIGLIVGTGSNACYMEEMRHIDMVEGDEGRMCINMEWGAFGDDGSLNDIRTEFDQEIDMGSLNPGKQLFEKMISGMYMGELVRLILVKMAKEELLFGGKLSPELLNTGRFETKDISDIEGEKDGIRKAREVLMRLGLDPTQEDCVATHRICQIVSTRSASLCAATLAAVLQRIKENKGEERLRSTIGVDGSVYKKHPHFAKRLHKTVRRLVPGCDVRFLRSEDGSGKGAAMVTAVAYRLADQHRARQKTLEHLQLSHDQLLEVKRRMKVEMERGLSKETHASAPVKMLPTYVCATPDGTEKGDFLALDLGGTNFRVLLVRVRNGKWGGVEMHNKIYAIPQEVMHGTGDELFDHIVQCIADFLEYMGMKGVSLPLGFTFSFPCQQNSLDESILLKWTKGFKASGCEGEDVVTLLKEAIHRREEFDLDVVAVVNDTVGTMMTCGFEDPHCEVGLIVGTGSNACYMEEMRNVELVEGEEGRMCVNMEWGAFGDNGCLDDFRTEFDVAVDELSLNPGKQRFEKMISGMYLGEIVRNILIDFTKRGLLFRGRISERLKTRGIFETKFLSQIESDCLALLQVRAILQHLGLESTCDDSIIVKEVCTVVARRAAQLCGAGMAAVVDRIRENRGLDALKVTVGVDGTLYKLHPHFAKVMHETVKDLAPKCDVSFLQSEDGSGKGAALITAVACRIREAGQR

[5] = molecular target: T3, Hexokinase-4 (Homo sapiens) (UniProt P35557); test: Induction of human pancreatic glucokinase activity assessed as half maximal saturation concentration of glucose at 5 mM glucose concentration
T3 sequence (whole entry): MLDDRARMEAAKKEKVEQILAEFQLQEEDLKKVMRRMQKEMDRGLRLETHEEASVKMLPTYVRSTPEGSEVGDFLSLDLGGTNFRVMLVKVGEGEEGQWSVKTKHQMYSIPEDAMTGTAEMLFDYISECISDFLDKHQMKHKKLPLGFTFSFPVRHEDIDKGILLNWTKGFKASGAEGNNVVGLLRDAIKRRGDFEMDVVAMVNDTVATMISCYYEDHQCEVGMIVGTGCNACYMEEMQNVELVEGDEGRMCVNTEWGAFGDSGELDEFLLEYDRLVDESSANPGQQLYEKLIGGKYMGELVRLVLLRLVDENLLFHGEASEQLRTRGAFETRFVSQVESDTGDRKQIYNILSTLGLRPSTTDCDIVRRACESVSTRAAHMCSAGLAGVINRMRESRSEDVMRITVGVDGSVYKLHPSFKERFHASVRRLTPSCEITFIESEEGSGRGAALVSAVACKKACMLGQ
In short: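 Enzymatic assay with purified recombinant human pancreatic or liver glucokinase, read as fold increase in activity at 5.0 mM glucose. EC50 is the mean of at least duplicate runs. For the pancreatic enzyme, glucose S0.5 and Vmax were also determined.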

[6] = test system: MIN6; test: Induction of insulin secretion in mouse MIN6 cells; assay type: functional, cell-based
In short: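 Glucose-dependent insulin secretion measured in the mouse pancreatic beta-cell line MIN-6 across glucose levels.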

[7] = organism: Mus musculus; test: Increase in oral glucose tolerance in C57BL/J mouse; assay type: functional, organism-based
In short: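 C57BL/J6 mice given oral dosing followed by an oral glucose tolerance test. Plasma glucose was tracked over time and glucose AUC reduction calculated. Several doses were tested, including 50 and 150 mg/kg. Hypoglycemia risk was judged from the glucose profiles.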

[8] = organism: Mus musculus; test: Antidiabetic activity in ob/ob mouse assessed as reduction in blood glucose level measured after subchronic treatment; assay type: functional, organism-based
In short: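 ob/ob mice dosed orally and repeatedly in a subchronic study. Blood glucose, serum lipids and body weight were monitored.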

COC[C@H](C)Oc1cc(CCc2c(F)cccc2F)cc(C(=O)Nc2ccc(C(=O)O)cn2)c1
Activity [1]: inactive | Activity [2]: Active | Activity [3]: Active | Activity [4]: inactive | Activity [5]: Active | Activity [6]: Dose-dependent effect | Activity [7]: Dose-dependent effect | Activity [8]: Active
